Data: paper PMC3634367 (Biochemistry, 2011)
Non-standard residues stand in square brackets, D forms with d. Residues, ends and D or L forms follow the SMILES beside them. pT = C[C@@H](OP(=O)(O)O)[C@H](N)C(=O)O; pS = N[C@@H](COP(=O)(O)O)C(=O)O

Key:
[1] = biological target: T1, tr-arr2_1-382 (truncated human arrestin-2 mutant) (Homo sapiens, UniProt P49407); experiment: Isothermal titration calorimetry; assay type: binding
In short: (§1)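 Untagged protein from E. coli BL21, purified by ammonium sulfate precipitation, heparin affinity and size exclusion. ITC at 283K in 10 mM NaH2PO4 pH 7.0, 100 mM NaCl: cell arrestin-2 0.01 mM, syringe test peptide 0.5 mM. 13 injections of 15 ul, 210 s apart, up to 2-fold peptide excess. Peptide dilution heats into buffer run as control. Isotherms fitted to one-site, 1:1 model.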

[2] = biological target: T2, wt-arr2_1-418 (full-length human arrestin-2) (Homo sapiens, UniProt P49407); experiment: Isothermal titration calorimetry; assay type: binding
T2 sequence (P49407 whole entry): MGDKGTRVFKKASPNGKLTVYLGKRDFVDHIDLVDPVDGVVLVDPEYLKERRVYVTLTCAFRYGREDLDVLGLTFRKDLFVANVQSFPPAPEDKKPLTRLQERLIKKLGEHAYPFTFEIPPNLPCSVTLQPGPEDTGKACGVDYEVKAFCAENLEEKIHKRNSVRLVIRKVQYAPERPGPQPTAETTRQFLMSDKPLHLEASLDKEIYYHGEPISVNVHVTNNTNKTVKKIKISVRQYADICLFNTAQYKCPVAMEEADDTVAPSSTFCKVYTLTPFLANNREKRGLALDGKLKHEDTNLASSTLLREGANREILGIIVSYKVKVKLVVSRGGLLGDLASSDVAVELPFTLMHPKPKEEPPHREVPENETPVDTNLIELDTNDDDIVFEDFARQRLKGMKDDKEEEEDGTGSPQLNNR
In short: as §1

[3] = biological target: wild-type human arrestin-2 (wt-arr2_(1-418)) (human) (UniProt P49407); experiment: ITC
wild-type human arrestin-2 (wt-arr2_(1-418)) (human), sequence (P49407 whole entry, the tested form may be a part): as the sequence (P49407 whole entry) above

[4] = biological target: truncated human arrestin-2 mutant comprised of residues 1-382 (tr-arr2_(1-382)) (human) (UniProt P49407); experiment: ITC
truncated human arrestin-2 mutant comprised of residues 1-382 (tr-arr2_(1-382)) (human), sequence (P49407 1-382, change not shown): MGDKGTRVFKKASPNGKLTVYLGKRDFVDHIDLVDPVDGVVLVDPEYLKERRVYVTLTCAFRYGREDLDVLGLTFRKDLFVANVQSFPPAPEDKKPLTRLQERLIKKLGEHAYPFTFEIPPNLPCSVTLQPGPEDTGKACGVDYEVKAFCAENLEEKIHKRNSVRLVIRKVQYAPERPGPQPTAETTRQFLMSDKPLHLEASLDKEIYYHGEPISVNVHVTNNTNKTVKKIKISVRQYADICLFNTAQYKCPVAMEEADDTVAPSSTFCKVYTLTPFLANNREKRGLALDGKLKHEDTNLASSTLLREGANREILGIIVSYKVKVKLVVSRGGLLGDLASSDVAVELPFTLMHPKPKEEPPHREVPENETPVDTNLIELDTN

[5] = biological target: T2, wt-arr2_1-418 (full-length human arrestin-2); experiment: Transferred NOESY NMR of arrestin-peptide mixture, full-length arrestin-2; assay type: binding; conditions: 0.1 mM wt-arr2_1-418, 1 mM peptide (1:10), pH 6.9-7.1, 10°C, 600 MHz
[6] = biological target: T1, tr-arr2_1-382 (truncated human arrestin-2 mutant); experiment: Transferred NOESY NMR of arrestin-peptide mixture, truncated arrestin-2; assay type: binding; conditions: 0.1 mM tr-arr2_1-382, 1 mM peptide (1:10), pH 6.9-7.1, 10°C, 600 MHz
[7] = system: arrestin-2; conditions: doubly phosphorylated Thr419-ASN439 peptide of CB1 C-terminus; cited from earlier work
[8] = ITC, 283K, 10 mM NaH2PO4 pH 7.0, 100 mM NaCl

T1 sequence (P49407 1-382, stated change not applied): as the sequence (P49407 1-382, change not shown) above

Molecule: CC[C@H](C)[C@H](NC(=O)[C@H](CCCCN)NC(=O)[C@@H](NC(=O)[C@@H](N)[C@@H](C)O)C(C)C)C(=O)N[C@@H](C)C(=O)N[C@@H](CCCCN)C(=O)N[C@H](C(=O)N[C@H](C(=O)N[C@@H](CCSC)C(=O)N[C@@H](COP(=O)(O)O)C(=O)N[C@H](C(=O)N[C@@H](COP(=O)(O)O)C(=O)N[C@H](C(=O)N[C@@H](CC(=O)O)C(=O)N[C@H](C(=O)N[C@@H](COP(=O)(O)O)C(=O)N[C@@H](C)C(=O)N[C@@H](CCC(=O)O)C(=O)N[C@@H](C)C(=O)N[C@@H](CC(C)C)C(=O)O)[C@@H](C)OP(=O)(O)O)[C@@H](C)O)C(C)C)[C@@H](C)OP(=O)(O)O)C(C)C [CB1^5P454-473] (H-TVKIAKV[pT]M[pS]V[pS]TD[pT][pS]AEAL-OH)
- Kd [1]: ~2.2 µM
- Kd [2]: ~116 µM

Molecule: CB1^5P_(454-473), pentaphosphorylated peptide mimicking residues 454-473 of CB1
- Kd [3]: 116 µM
- Kd [4]: 2.2 µM

Molecule: TVKIAKVTMSVSTDTSAEAL [CB1_454-473]
- interaction by ITC [1, 8]: no indication of an interaction
- nOe change on addition of arrestin / interaction [5]: no additional peaks in the nOe spectra compared to the free peptide spectrum suggesting little or no interaction
- interaction by ITC [2, 8]: no indication of an interaction
- nOe change on addition of arrestin / interaction [6]: no additional peaks in the nOe spectra compared to the free peptide spectrum suggesting little or no interaction

Molecule: doubly phosphorylated version of a peptide corresponding to residues Thr419-ASN439 of the CB1 C-terminus: doubly phosphorylated peptide corresponding to residues Thr419-ASN439 of the CB1 C-terminus, responsible for desensitization
- binding and bound conformation [7]: binds to arrestin-2 and adopts helical conformations in the vicinity of the phosphorylated residues
